Assays:
Rattus norvegicus [1] = experiment: Antagonists of apomorphine-induced aggression in male rats, administered perorally; assay type: functional
Summary of the method: (§1)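 Male rats were dosed ip or orally as solutions or fine dispersions in water or 0.5% methylcellulose. Apomorphine-induced fighting between paired animals was scored 1 h after dosing, and stereotyped behavior was noted. Five pairs were used per dose. ED50 is the dose that cut fighting time by 50%, estimated approximately from two or three bracketing doses, and has no standard error.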

Rattus norvegicus [2] = experiment: Ability of intraperitoneally administered compound to antagonise apomorphine-induced aggression in male rats.; assay type: functional; summary of the method: as §1
Rattus norvegicus [3] = experiment: Inhibition of apomorphine-induced aggression in male rats after intraperitoneal administration of 25 mg/kg of compound; assay type: functional; conditions: ip
Summary of the method: (§2)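 Male rats received a single screening dose, given in water or 0.5% methylcellulose as a solution or fine dispersion. Apomorphine-induced fighting in paired animals was observed starting 1 h after dosing, with five pairs per dose. The value is percent inhibition of fighting time at that dose. Stereotyped behavior was recorded during the fighting observation.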

Rattus norvegicus [4] = experiment: Compounds were tested for their ability to antagonise apomorphine-induced aggression in male rats. compound was administered perorally.; assay type: functional; conditions: po; summary of the method: as §1
Rattus norvegicus [5] = experiment: Ability of intraperitoneally administered compound (25 mg/kg) to antagonise apomorphine-induced aggression in male rats; d indicates toxic at 25 mg/Kg; assay type: functional, organism-based
Rattus norvegicus [6] = experiment: Inhibition of apomorphine-induced aggression in male rats after peroral administration of 25 mg/kg of compound; assay type: functional; conditions: route oral; summary of the method: as §2
[7] = Rattus norvegicus, po, read-out: ED50
[8] = Rattus norvegicus, ip, read-out: ED50

Row | Compound | ED50 (Rattus norvegicus [1]; [7]) | ED50 (Rattus norvegicus [2]; [8]) | other results
1 | c1nc(NC2CC2)c2ncn(CC3CC3)c2n1 | 12 mg/kg | 4 mg/kg | 
2 | c1nc(NC2CCC2)c2ncn(CC3CC3)c2n1 |  |  | inhibition in vivo at 25 mg/kg (Rattus norvegicus [3]): 0%
3 | O=CN(c1ncnc2c1ncn2CC1CCC1)C1CC1 |  | 7 mg/kg | 
4 | COc1ccc(Cn2cnc3c(N(C)C)ncnc32)cc1 |  | 58 mg/kg | 
5 | CN(c1ncnc2c1ncn2CC1CC1)C1CC1 | 35 mg/kg | 7.5 mg/kg | 
6 | CN(C)c1ncnc2c1ncn2Cc1ccccc1[N+](=O)[O-] |  |  | inhibition in vivo at 25 mg/kg (Rattus norvegicus [3]): 0%
7 | CCN(c1ncnc2c1ncn2CC1CC1)C1CC1 |  | 20 mg/kg | 
8 | CN(C)c1ncnc2c1ncn2CC1CC1 | 17 mg/kg | 4.5 mg/kg | 
9 | CN(C)c1ncnc2c1ncn2Cc1cccc(N)c1 | 58 mg/kg | 23 mg/kg | 
10 | O=CN(c1ncnc2c1ncn2CC1CC1)C1CC1 | 30 mg/kg | 8 mg/kg | 
11 | CN(C)c1ncnc2c1ncn2Cc1cccc(NC(=O)C(N)Cc2ccccc2)c1 (stereo not drawn) | 96 mg/kg | 27 mg/kg | 
12 | CCNc1nc(NC2CC2)c2ncn(CC3CC3)c2n1 |  | 9 mg/kg | ED50 (Rattus norvegicus [4]): 11 mg/kg
13 | CN(C)c1ncnc2c1ncn2C1CC1 | 25 mg/kg | 9 mg/kg | 
14 | CCC(C)n1cnc2c(NC3CC3)ncnc21 (stereo not drawn) |  | 13.5 mg/kg | 
15 | c1nc(NC2CC2)c2ncn(C3CC3)c2n1 | 20 mg/kg | 4.5 mg/kg | 
16 | CN(C)c1ncnc2c1ncn2CC1CCCCC1 |  |  | inhibition in vivo at 25 mg/kg (Rattus norvegicus [3]): 0%
17 | CCC(C)n1cnc2c(N(C)C)ncnc21 (stereo not drawn) |  | 14 mg/kg | 
18 | CSc1nc(NC2CC2)c2ncn(CC3CC3)c2n1 |  | 5 mg/kg | 
19 | CC(C)N(C)c1ncnc2c1ncn2CC1CC1 |  |  | inhibition in vivo at 25 mg/kg (Rattus norvegicus [3]): 32%
20 | CN(C)c1ncnc2c1ncn2CC1CCC1 |  | 8 mg/kg | 
21 | CC(C)Cn1cnc2c(N(C)C)ncnc21 | 22 mg/kg | 5 mg/kg | 
22 | CNc1nc(NC2CC2)c2ncn(CC3CC3)c2n1 | 12.5 mg/kg | 3 mg/kg | 
23 | CCCCn1cnc2c(N(C)C)ncnc21 |  | 10 mg/kg | 
24 | CSCn1cnc2c(NC3CC3)ncnc21 |  | 23 mg/kg | 

Row | Compound | ED50 (Rattus norvegicus [1]; [7]) | ED50 (Rattus norvegicus [2]; [8]) | other results
25 | CCNc1ncnc2c1ncn2CC1CC1 |  | 22 mg/kg | 
26 | c1nc(NC2CC2)c2ncn(C3CCCC3)c2n1 |  |  | ED50 (Rattus norvegicus [5]): Toxic
27 | CCCn1cnc2c(N(C)C)ncnc21 | 15 mg/kg | 14 mg/kg | 
28 | O=CN(c1ncnc2c1ncn2C1CCC1)C1CC1 |  | 20 mg/kg | inhibition in vivo at 25 mg/kg (Rattus norvegicus [6]): 0%
29 | CCCCCn1cnc2c(N(C)C)ncnc21 |  |  | inhibition in vivo at 25 mg/kg (Rattus norvegicus [3]): 0%
30 | CN(C)c1ncnc2c1ncn2C1CCC1 | 26 mg/kg | 11 mg/kg | 
31 | O=CN(c1ncnc2c1ncn2C1CC1)C1CC1 | 7.4 mg/kg | 2.4 mg/kg | 
32 | Clc1nc(NC2CC2)c2ncn(CC3CC3)c2n1 | 4 mg/kg | 2.5 mg/kg | 
33 | CN(c1ncnc2c1ncn2C1CC1)C1CC1 | 12.5 mg/kg | 4.5 mg/kg | 
34 | c1ccc(Nc2ncnc3c2ncn3CC2CC2)cc1 |  |  | inhibition in vivo at 25 mg/kg (Rattus norvegicus [3]): 0%
35 | COc1nc(NC2CC2)c2ncn(CC3CC3)c2n1 |  |  | ED50 (Rattus norvegicus [4]): 3.7 mg/kg
36 | CN(C)c1ncnc2c1ncn2C |  |  | inhibition in vivo at 25 mg/kg (Rattus norvegicus [3]): 30%
37 | CN(C)c1ncnc2c1ncn2Cc1ccc(O)cc1 |  |  | inhibition in vivo at 25 mg/kg (Rattus norvegicus [3]): 0%
38 | CN(C)c1ncnc2c1ncn2C1CCCC1 |  |  | inhibition in vivo at 25 mg/kg (Rattus norvegicus [3]): 27%
39 | c1nc(NC2CC2)c2ncn(CC3CCCC3)c2n1 |  | 15 mg/kg | 
40 | CCOc1nc(NC2CC2)c2ncn(CC3CC3)c2n1 | 4 mg/kg | 0.8 mg/kg | 
41 | CCn1cnc2c(N(C)C)ncnc21 |  | 15 mg/kg | 
42 | Nc1nc(NC2CC2)c2ncn(CC3CC3)c2n1 |  | 9 mg/kg | inhibition in vivo at 25 mg/kg (Rattus norvegicus [6]): 26%
43 | CC(C)n1cnc2c(NC3CC3)ncnc21 | 30 mg/kg | 4 mg/kg | 
44 | CN(C)c1ncnc2c1ncn2C1CCCCCC1 |  |  | inhibition in vivo at 25 mg/kg (Rattus norvegicus [3]): 0%
45 | CC(C)Cn1cnc2c(NC3CC3)ncnc21 |  | 10 mg/kg | inhibition in vivo at 25 mg/kg (Rattus norvegicus [6]): 0%
46 | CNc1ncnc2c1ncn2CC1CC1 |  | 12 mg/kg | inhibition in vivo at 25 mg/kg (Rattus norvegicus [6]): 38%
47 | CN(C)c1ncnc2c1ncn2Cc1ccc(N)cc1 |  | 17 mg/kg | 
48 | CC(C1CC1)n1cnc2c(N(C=O)C3CC3)ncnc21 (stereo not drawn) | 7.5 mg/kg | 2.5 mg/kg | 

Row | Compound | ED50 (Rattus norvegicus [1]; [7]) | ED50 (Rattus norvegicus [2]; [8]) | other results
49 | c1nc(NC2CC2)c2ncn(CC3CCC3)c2n1 | 44 mg/kg | 10 mg/kg | 
50 | CC(=O)N(c1ncnc2c1ncn2C1CC1)C1CC1 |  |  | inhibition in vivo at 25 mg/kg (Rattus norvegicus [3]): 22%
51 | CN(C)c1ncnc2c1ncn2Cc1cccc(C#N)c1 |  | 13 mg/kg | 
52 | CCN(C)c1ncnc2c1ncn2CC1CC1 |  | 12.5 mg/kg | 
53 | c1nc(N2CCCCC2)c2ncn(CC3CC3)c2n1 |  |  | inhibition in vivo at 25 mg/kg (Rattus norvegicus [3]): 28%
54 | Nc1ncnc2c1ncn2CC1CC1 |  | 20 mg/kg | 
55 | CN(C)c1ncnc2c1ncn2Cc1cccc(Cl)c1 |  | 50 mg/kg | 
56 | CC(C1CC1)n1cnc2c(NC3CC3)ncnc21 (stereo in doubt; 60) |  |  | ED50 (Rattus norvegicus [1]): 9 mg/kg; ED50 (Rattus norvegicus [2]): 2 mg/kg
57 | CC(C1CC1)n1cnc2c(NC3CC3)ncnc21 (stereo in doubt; 59) |  |  | ED50 (Rattus norvegicus [1]): 25 mg/kg; ED50 (Rattus norvegicus [2]): 4.5 mg/kg
58 | CCN(CC)c1ncnc2c1ncn2CC1CC1 |  |  | inhibition in vivo at 25 mg/kg (Rattus norvegicus [3]): 0%
59 | CCCOc1nc(NC2CC2)c2ncn(CC3CC3)c2n1 | 2.5 mg/kg | 2.5 mg/kg | 
60 | c1nc(NCC2CC2)c2ncn(CC3CC3)c2n1 |  |  | inhibition in vivo at 25 mg/kg (Rattus norvegicus [3]): 28%
61 | CC(C1CC1)n1cnc2c(NC3CC3)ncnc21 (stereo in doubt; 61) |  |  | ED50 (Rattus norvegicus [1]): >25 mg/kg; ED50 (Rattus norvegicus [2]): 12.5 mg/kg
62 | CCCNc1ncnc2c1ncn2CC1CC1 |  |  | inhibition in vivo at 25 mg/kg (Rattus norvegicus [3]): 0%
63 | CN(C)c1ncnc2c1ncn2C1CCCCC1 |  |  | inhibition in vivo at 25 mg/kg (Rattus norvegicus [3]): 70%
64 | c1nc(NC2CC2)c2ncn(C3CCC3)c2n1 |  | 19 mg/kg | 
65 | CC(C)(C)Nc1ncnc2c1ncn2CC1CC1 |  |  | inhibition in vivo at 25 mg/kg (Rattus norvegicus [3]): 0%
66 | CCCCn1cnc2c(NC3CC3)ncnc21 |  | 18 mg/kg | 
67 | CN(C)c1ncnc2c1ncn2Cc1ccccc1F |  | 37 mg/kg | 
68 | CN(C)c1ncnc2c1ncn2Cc1ccccc1 | 52 mg/kg | 15 mg/kg | 
69 | FC(F)(F)c1nc(NC2CC2)c2ncn(CC3CC3)c2n1 | 2 mg/kg | 0.9 mg/kg | 
70 | CC(C)n1cnc2c(N(C)C)ncnc21 | 15 mg/kg | 11 mg/kg | 
71 | CCCn1cnc2c(NC3CC3)ncnc21 |  | 6 mg/kg | 
72 | c1nc(N2CCC2)c2ncn(CC3CC3)c2n1 |  |  | inhibition in vivo at 25 mg/kg (Rattus norvegicus [3]): 30%
